The list is not random: actives were taken first. Their share in the collection is about 3.3%.
UHRF1 MBD2 ctr = UHRF1 methylated DNA binding inhibitors, primary screen, counter-screen for MBD2 inhibitor project, biochemical, TR-FRET, human UHRF1, single concentration; actives 0.75% (n = 370,000); inhibition, % at 4.4 µM; UHRF1 binding to methylated oligo; E3 ubiquitin-protein ligase UHRF1 (Homo sapiens), Q96T88; in the data active = inhibition above about 21%;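 note: UHRF1 SRA domain binding a hemimethylated CpG hairpin DNA probe; 0% = median of test compound wells and 100% = reference inhibitor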
TDP2 absorb = human TDP2 enzyme inhibitors, primary screen, biochemical, epi absorbance, recombinant enzyme; Tyrosyl-DNA phosphodiesterase 2 (Homo sapiens), O95551; T5PNP hydrolysis, p-nitrophenol absorbance 415 nm; inhibition, % at 12.8 µM; actives 0.34% (n = 370,000);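 active = inhibition above the mean of all tested compounds plus 3 SD, set per campaign, cut at about 25% in these data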;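 note: 0% = DMSO with enzyme and 100% = buffer with substrate but no TDP2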
Target sequence (O95551 whole entry, looked up): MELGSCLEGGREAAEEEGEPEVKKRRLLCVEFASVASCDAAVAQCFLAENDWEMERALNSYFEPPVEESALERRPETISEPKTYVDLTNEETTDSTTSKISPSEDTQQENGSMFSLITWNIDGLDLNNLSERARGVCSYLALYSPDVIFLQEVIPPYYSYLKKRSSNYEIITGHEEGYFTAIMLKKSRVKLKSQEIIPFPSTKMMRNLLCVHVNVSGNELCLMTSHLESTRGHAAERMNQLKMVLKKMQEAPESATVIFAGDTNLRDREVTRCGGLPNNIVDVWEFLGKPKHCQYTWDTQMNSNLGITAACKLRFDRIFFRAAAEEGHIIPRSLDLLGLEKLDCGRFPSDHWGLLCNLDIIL
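Assay system: Recombinant human TDP2 | Quantity: 120 nM TDP2 per well | Incubation: 2 h at 37 °C | Signal: Epi absorbance | Evaluation: Percent inhibition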
LEDGF integ inh = blockers of LEDGF/p75-dependent integrase strand transfer – biochemical, TR-FRET, high throughput, primary screen. TR-FRET IN-LEDGF/p75 DNA integration, Eu/Cy5. actives 0.64% (n = 370,000). HIV-1 integrase (with human LEDGF/p75). inhibition, % at 3.7 µM;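 active = inhibition above the screen-wide mean plus 3 SD, cut at about 13% in these data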;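 note: signal is the Cy5 over europium emission ratio at 671 and 618 nm; 0% = plate median of compound wells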
SIAE primary = human SIAE inhibitors, primary screen, biochemical, fluorescence polarization, FP-Rh probe, 1536-well HTS. Sialate O-acetylesterase (Homo sapiens), Q9HAT2. SIAE FP-Rh probe binding. inhibition, % at 9.66 µM. actives 0.69% (n = 370,000). AID 1053197, 2014;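 active = inhibition above a cutoff: mean of compounds within the control limits plus 3 SD of those, cut at about 17% in these data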;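 note: 0% = plate median of compound wells and 100% = probe without SIAE protein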
PRMT1 FP inh = PRMT1 methyltransferase inhibitors, primary screen, biochemical, fluorescence polarization; Protein arginine N-methyltransferase 1 (Homo sapiens), Q99873; recombinant PRMT1, activity-based probe fluorescence polarization; inhibition, % at 2.79 µM; actives 1.3% (n = 370,000);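 active = inhibition above about 21% made by adding two undisclosed values, limit read from the data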
MBD2 inh = inhibitors of MBD2 binding to methylated DNA, primary screen, biochemical, TR-FRET, DNA-binding domain, human. Methyl-CpG-binding domain protein 2 (Homo sapiens), Q9UBB5. MBD2 binding to methylated oligonucleotide. inhibition, % at 4.4 µM. actives 0.31% (n = 370,000). AID 686964, 2013; in the data active = inhibition above about 13%
PRMT1 inh conf = PRMT1 methyltransferase inhibitors, confirmation, biochemical, fluorescence polarization, triplicate | recombinant His-PRMT1, activity-based probe fluorescence polarization | shares compounds with PRMT1 FP inh | actives 42% (n = 3,300) | inhibition, % at 2.79 µM | AID 687036, 2013;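 active = mean inhibition across replicates above the hit cutoff derived for the earlier primary screen, cut at about 22% in these data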
The depositor's hits bear a star; · = no result shown.

SMILES	UHRF1 MBD2 ctr	TDP2 absorb	LEDGF integ inh	SIAE primary	PRMT1 FP inh	MBD2 inh	PRMT1 inh conf
CC1=C[C@]2(CN(CC3CC3)C3=N[C@H](c4ccccc4)CC(=O)N32)n2c(=O)n(-c3ccccc3)c(=O)n2C1	-6.3	-4.8	1.5	6.4	-3.7	0.6	·
Cc1ccc(-c2csc(NC(=O)Cc3ccc(F)cc3)n2)o1	-2.5	14.5	-1.0	-2.4	41.2*	2.1	42.8*
Cc1c(N2C(=O)/C(=C/C3CC=CCC3)SC2=S)c(=O)n(-c2ccccc2)n1C (stereo not given)	-8.0	18.7	0.7	-0.1	38.6*	-1.7	25.9*
CS(=O)(=O)c1cc([N+](=O)[O-])c(Sc2nc3ccccc3[nH]2)c([N+](=O)[O-])c1	-0.9	8.8	3.6	3.1	55.9*	-1.3	70.2*
CC1(C)C=C2C(N(Cc3ccc4c(c3)OCO4)C(=N)N2C(=O)OCc2ccccc2)n2c(=O)n(-c3ccccc3)c(=O)n21 (stereo not given)	1.3	4.7	-4.2	-4.4	2.2	1.9	·
COC(=O)C[C@H]1CC[C@@H]2[C@H](COc3ccc(NC(=O)c4cccc(F)c4)cc3C(=O)N2C)O1	1.8	5.0	-0.1	1.8	-1.6	-0.1	·
CC(=O)O[C@@H]1CCC[C@@]2(C(=O)N(Cc3ccccc3)c3ccc(-c4c(C)noc4C)cc32)[C@H]1NC(=O)CCc1ccccc1	8.2	-0.7	4.7	-1.2	-0.3	0.7	·
O=C1CN(CC(=O)Nc2cccc(Cl)c2Cl)c2ccccc2N1	-0.8	-3.2	-2.8	-7.6	52.3*	0.2	76.1*
CC1(C)Cc2c(c(N3CCOCC3)nc3sc(C(=O)N4CCCCC4)c(N)c23)CO1	-4.8	1.2	2.5	-5.6	16.7	-0.9	·
COc1cc(OC)c(C2CC(=O)N3CN(c4ccccc4)CSC3=C2C#N)cc1OC (stereo not given)	-8.5	-0.2	3.4	4.7	51.9*	-1.9	26.4*
Cc1ccc(-c2cc3nc(-c4ccco4)cc(N4CCN(Cc5ccoc5)CC4)n3n2)cc1	-4.1	-6.8	-1.4	-12.8	26.7*	1.9	9.1
Cc1ccc(CC#N)c(-c2c(CC#N)ccc(C)c2C)c1C	-1.3	1.3	0.5	-6.5	-1.1	-3.1	·
COc1ccc(S[C@]2(C(=O)N3CCCC3)CC(=O)N(P(=O)(OC)OC)[C@@H]2c2ccc(OC)cc2)cc1	1.0	-15.1	7.5	-7.0	8.1	-10.3	·
COC(=O)[C@]12C[C@H](CC(=O)NCCC(C)C)C(=O)N(CCc3ccc(OC)c(OC)c3)C1=C[C@H](C1CCCC1)O[C@@H]2C	0.0	-0.2	-4.1	1.6	-1.8	2.6	·
C[C@H](NC(=O)[C@@H]1Cc2ccccc2CN1)C(=O)Nc1ccc2c(c1)OCO2	-3.6	-18.9	-4.4	5.0	-5.3	-3.7	·
N#CCc1c(C#N)c(N)nc(N2CCOCC2)c1C#N	-1.2	8.8	-0.8	-2.0	38.3*	-2.6	-1.8
Cc1cc(=O)[nH]c(SCC(=O)N2CCCc3ccccc32)n1	-1.2	3.6	-3.4	-0.5	4.3	-3.4	·
O=C1CCC/C(=N/NC(=O)c2sc3ccccc3c2Cl)C1	-1.9	-10.3	-3.3	-2.9	85.2*	0.9	8.2
CCCn1nc(C(=O)Nc2nc(-c3ccccn3)cs2)c2ccccc2c1=O	-4.2	-0.5	-1.2	-4.9	4.8	8.0	·
COc1ccc(CC(=O)N2CCN(C(=O)Cc3ccc(OC)cc3)CC2)cc1	-1.4	3.4	2.3	8.0	-3.2	-1.8	·
Cc1cc(Br)cn2c(Cc3ccccc3C(F)(F)F)c(-c3ccco3)nc12	19.2	-3.1	0.1	0.7	39.9*	8.9	23.2*
CC(C)C(=O)N(c1cc2sc(=O)oc2c2ccccc12)S(=O)(=O)c1cccs1	0.6	-4.8	-4.8	10.7	81.1*	2.4	21.8*
N#Cc1c(SCC(=O)Nc2nc3ccccc3s2)sc2c(O)cc(=O)[nH]c12	16.0	-2.2	5.3	-42.3	52.0*	12.6	7.0

Bioassay records deposited in PubChem by The Scripps Research Institute Molecular Screening Center.
